Measured values taken from ChEMBL document CHEMBL1152609, “Synthesis and pharmacological exploitation of clioquinol-derived copper-binding apoptosis inducers triggering reactive oxygen species generation and MAPK pathway activation” (2009).
Calls of active or inactive are those of the source. No cut-off for these calls is given here.

Assays:
HeLa [1] = test: Induction of apoptosis in human HeLa cells assessed as procaspase-9 activation at 10 uM after 24 hrs by Western blot; type: functional, cell-based
HeLa [2] = test: Induction of apoptosis in human HeLa cells assessed as procaspase-9 activation at 3 uM after 24 hrs by Western blot; type: functional, cell-based
HeLa [3] = test: Growth inhibition of human HeLa cells after 48 hrs by MTT assay in presence of 100 uM ZnCl2; type: functional
Outline: (§1)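 Cells seeded at 5 × 10³/well and allowed 24 h to attach, then exposed to compound (DMSO stock) or vehicle for 48 h in 10% FBS DMEM at 37 °C, 5% CO₂. MTT (2 mg/mL in PBS) added for a further 2 h; formazan dissolved in DMSO and read at 570 nm. Inhibition = (1 − At/Ac) × 100. GI₅₀ interpolated from dose-response curves; mean ± SEM of 4–6 experiments; top concentration 40 μM.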

[4] = Growth inhibition of human BT-483 cells after 48 hrs by MTT assay in presence of 10% FBS supplemented DMEM medium; type: functional; conditions: BT-483, 48 h; outline: as §1
HeLa [5] = test: Induction of apoptosis in human HeLa cells assessed as accumulation at subG1 phase at 3 uM in presence of 10 uM CuCl2 after 24 hrs using propidium iodide staining by flow cytometry; type: functional
Outline: (§2)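 HeLa cells exposed 24 h to test agent; controls were 0.5% DMSO and untreated cells. Optional additions were CuCl₂ 10 μM, tempol 1 mM or z-VAD. Cells were fixed in 80% ethanol and held at −20 °C. They were then stained 30 min at room temperature in the dark with PI 0.08 mg/mL, 0.1% Triton X-100 and RNase A 0.2 mg/mL in PBS. Subdiploid (sub-G1) fraction was quantified by flow cytometry as % of all events.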

HeLa [6] = test: Stimulation of reactive oxygen species in human HeLa cells at 3 uM in presence of 5 uM CuCl2 after 1 hr by dihydroethidium dye based fluorescence assay; type: functional, cell-based
Outline: (§3)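 HeLa cells grown in DMEM with 10% FBS, 2 mM glutamine, penicillin/streptomycin at 37 °C, 5% CO2. Compound given with CuCl2, with or without tempol 1 mM; 0.5% DMSO control, untreated blank. Dihydroethidium 5 µmol/L loaded 30 min, PBS wash, epifluorescence microscopy; four separate cultures, two to six coverslips each.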

[7] = Growth inhibition of human CE81T cells after 48 hrs by MTT assay in presence of 10% FBS supplemented DMEM medium; type: functional; outline: as §1
[8] = Activation of JNK phosphorylation in human HeLa cells at 3 uM in presence of 10 uM CuCl2 after 2 hrs by Western blot; type: cell-based
Outline: (§4)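 HeLa cells grown in DMEM with 10% FBS, 2 mM glutamine and penicillin/streptomycin at 37 °C, 5% CO₂. Treated cells were lysed and the extracts run on Western blot. Membranes were blocked overnight at 4 °C in TBST/5% non-fat milk. Probed with phospho- and total ERK1/2, p38 and JNK antibodies, then anti-mouse or anti-rabbit IgG (1:10,000, 1 h, RT), with ECL detection.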

HeLa [9] = test: Growth inhibition of human HeLa cells after 48 hrs by MTT assay in presence of 10 uM CuCl2; type: functional; outline: as §1
HeLa [10] = test: Activation of ERK phosphorylation in human HeLa cells at 3 uM in presence of 10 uM CuCl2 after 2 hrs by Western blot; type: cell-based; outline: as §4
HeLa [11] = test: Induction of apoptosis in human HeLa cells assessed as PARP cleavage at 10 uM after 24 hrs by Western blot; type: functional, cell-based
HeLa [12] = test: Induction of apoptosis in human HeLa cells assessed as accumulation at subG1 phase after 24 hrs by flow cytometry; type: functional, cell-based; outline: as §2
[13] = biological target: T1, MAP kinase p38 (Homo sapiens) (UniProt O15264+Q15759+Q16539+P53778); test: Activation of p38 phosphorylation in human HeLa cells at 3 uM in presence of 10 uM CuCl2 after 2 hrs by Western blot; type: cell-based; outline: as §4
HeLa [14] = test: Growth inhibition of human HeLa cells after 48 hrs by MTT assay in presence of 10% FBS supplemented DMEM medium; type: functional; outline: as §1
HeLa [15] = test: Growth inhibition of human HeLa cells after 48 hrs by MTT assay in presence of 50 uM ZnCl2; type: functional; outline: as §1
HeLa [16] = test: Activation of ERK phosphorylation in human HeLa cells at 3 uM in presence of 10 uM CuCl2 by Western blot; type: cell-based; conditions: TDE = time-dependent effect; outline: as §4
[17] = biological target: T1, MAP kinase p38 (Homo sapiens); test: Activation of p38 phosphorylation in human HeLa cells at 3 uM after 2 hrs by Western blot; type: cell-based; outline: as §4
[18] = Activation of JNK phosphorylation in human HeLa cells at 3 uM in presence of 10 uM CuCl2 and tempol after 2 hrs by Western blot; type: cell-based; outline: as §4
[19] = biological target: T1, MAP kinase p38 (Homo sapiens); test: Activation of p38 phosphorylation in human HeLa cells at 3 uM in presence of 10 uM CuCl2 and tempol after 2 hrs by Western blot; type: cell-based; outline: as §4
HeLa [20] = test: Growth inhibition of human HeLa cells after 48 hrs by MTT assay in presence of 1 uM CuCl2; type: functional; outline: as §1
[21] = biological target: T1, MAP kinase p38 (Homo sapiens); test: Activation of p38 phosphorylation in human HeLa cells at 3 uM in presence of 10 uM CuCl2 by Western blot; type: cell-based; conditions: TDE = time-dependent effect; outline: as §4
HeLa [22] = test: Induction of apoptosis in human HeLa cells assessed as accumulation at subG1 phase at 3 uM in presence of 1 mM tempol after 24 hrs using propidium iodide staining by flow cytometry; type: functional; outline: as §2
HeLa [23] = test: Activation of ERK phosphorylation in human HeLa cells at 3 uM after 2 hrs by Western blot; type: cell-based; outline: as §4
HeLa [24] = test: Induction of apoptosis in human HeLa cells assessed as procaspase-3 activation at 10 uM after 24 hrs by Western blot; type: functional, cell-based
[25] = Activation of JNK phosphorylation in human HeLa cells at 3 uM after 2 hrs by Western blot; type: cell-based; outline: as §4
[26] = Activation of JNK phosphorylation in human HeLa cells at 3 uM in presence of 10 uM CuCl2 by Western blot; type: cell-based; conditions: TDE = time-dependent effect; outline: as §4
HeLa [27] = test: Induction of apoptosis in human HeLa cells assessed as accumulation at subG1 phase at 3 uM after 24 hrs using propidium iodide staining by flow cytometry; type: functional; outline: as §2
HeLa [28] = test: Induction of apoptosis in human HeLa cells assessed as procaspase-3 activation at 3 uM after 24 hrs by Western blot; type: functional, cell-based
HeLa [29] = test: Growth inhibition of human HeLa cells after 48 hrs by MTT assay in presence of 50 uM CuCl2; type: functional; outline: as §1
HeLa [30] = test: Activation of ERK phosphorylation in human HeLa cells at 3 uM in presence of 10 uM CuCl2 and tempol after 2 hrs by Western blot; type: cell-based; outline: as §4
[31] = Growth inhibition of human SKHep cells after 48 hrs by MTT assay in presence of 10% FBS supplemented DMEM medium; type: functional; outline: as §1
HeLa [32] = test: Induction of apoptosis in human HeLa cells assessed as PARP cleavage at 3 uM after 24 hrs by Western blot; type: functional, cell-based
CE81T = test: Growth inhibition of human CE81T cells at 40 uM after 48 hrs by MTT assay in presence of 10% FBS supplemented DMEM medium; type: functional, cell-based; outline: as §1
BT-483 = test: Growth inhibition of human BT-483 cells at 40 uM after 48 hrs by MTT assay in presence of 10% FBS supplemented DMEM medium; type: functional, cell-based; outline: as §1
SKHep = test: Growth inhibition of human SKHep cells at 40 uM after 48 hrs by MTT assay in presence of 10% FBS supplemented DMEM medium; type: functional, cell-based; outline: as §1
HeLa [33] = test: Stimulation of reactive oxygen species in human HeLa cells at 10 uM in presence of 10 uM CuCl2 after 1 hr by dihydroethidium dye based fluorescence assay; type: functional, cell-based; outline: as §3

## O=S(=O)(c1ccccc1)N1CCN(Cc2ccc3cccnc3c2O)CC1
HeLa [1]
  Activity: Active
HeLa [2]
  Activity: Active
HeLa [3]
  GI50: 7.3 µM
[4]
  GI50: 10.7 µM
HeLa [5]
  Activity: 29.76%
HeLa [6]
  Activity: Active
[7]
  GI50: 5.6 µM
[8]
  Activity: Active
HeLa [9]
  GI50: 0.31 µM
HeLa [10]
  Activity: Active
HeLa [11]
  Activity: Active
HeLa [12]
  Activity: Dose-dependent effect
[13]
  Activity: Active
HeLa [14]
  GI50: 6.8 µM
HeLa [15]
  GI50: 7.5 µM
HeLa [16]
  Activity: tde
[17]
  Activity: inactive
[18]
  Activity: inactive
[19]
  Activity: inactive
HeLa [20]
  GI50: 2.5 µM
[21]
  Activity: tde
HeLa [22]
  Activity: 5.79%
HeLa [23]
  Activity: inactive
HeLa [24]
  Activity: Active
[25]
  Activity: inactive
[26]
  Activity: tde
HeLa [27]
  Activity: 7.91%
HeLa [28]
  Activity: Active
HeLa [29]
  GI50: 0.27 µM
HeLa [30]
  Activity: inactive
[31]
  GI50: 14.6 µM
HeLa [32]
  Activity: Active

## O=S(=O)(c1ccccc1)N1CCN(Cc2ccc3ccccc3c2O)CC1
CE81T
  GI50: inactive
HeLa [3]
  GI50: 20.1 µM
HeLa [9]
  GI50: 28.4 µM
HeLa [14]
  GI50: 38.6 µM
HeLa [15]
  GI50: 29.7 µM
HeLa [20]
  GI50: 40.1 µM
BT-483
  GI50: inactive
HeLa [29]
  GI50: 22.6 µM
SKHep
  GI50: inactive

## CCN(CC)CCCC(C)Nc1ccnc2cc(Cl)ccc12 (stereo unspecified) [CHLOROQUINE]
HeLa [3]
  GI50: 2.1 µM
[4]
  GI50: 10.2 µM
[7]
  GI50: 23.4 µM
HeLa [9]
  GI50: 5.3 µM
HeLa [14]
  GI50: 18.6 µM
HeLa [15]
  GI50: 5.6 µM
HeLa [33]
  Activity: Active
HeLa [20]
  GI50: 6.1 µM
HeLa [29]
  GI50: 4.4 µM
[31]
  GI50: 9.5 µM
